Screening data as filed in PubChem.
NSD2 HMT inh: blocks human histone methyltransferase NSD2 | O96028 | NSD2 peptide methylation, AlphaScreen, 120 min | inhibition, % at 12.5 µM | 310,000 tested, 0.54% active | AID 743445; in the data active = inhibition above about 50%
Casp6 inh: caspase-6 (human) enzyme inhibition | AID 686996 | inhibition, % at 12.5 µM | purified caspase-6, Z-VEID-R110 cleavage fluorescence | P55212 | 350,000 tested, 0.53% active;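 active = mean inhibition across replicates at least about 35%, with every replicate also reaching that limit, limit read from the data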
Target sequence (P55212 24-179 limits assumed): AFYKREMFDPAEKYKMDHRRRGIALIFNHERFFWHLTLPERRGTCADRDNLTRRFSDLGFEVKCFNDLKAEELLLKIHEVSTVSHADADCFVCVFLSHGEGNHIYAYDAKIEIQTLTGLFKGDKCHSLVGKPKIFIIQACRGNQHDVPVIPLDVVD
Target sequence (P55212 194-293 limits assumed): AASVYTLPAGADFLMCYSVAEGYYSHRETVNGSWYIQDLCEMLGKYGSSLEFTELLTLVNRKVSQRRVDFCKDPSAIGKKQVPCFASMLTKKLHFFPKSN
SIRT5 block: sirtuin-5 (human) deacylase inhibition | Q9NXA8 | Purified SirT5, succinyl-peptide AMC, trypsin-coupled fluorescence | inhibition, % at 15 µM | 330,000 tested, 1.1% active | AID 652115; in the data active = inhibition above about 15%
UCH37 inh: blocks the human deubiquitinase UCH37. purified proteasome/UCH37, Ub-AMC cleavage fluorescence. 330,000 tested, 0.33% active. inhibition, % (no concentration beside the values);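 active = mean inhibition over replicate wells above about 20%, limit read from the data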
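Material: human UCH37 enzyme supplied as purified proteasome complex / Amount: 0.15 nM proteasome as dispensed / Buffer or medium: pH 7.4 Tris-HCl (50 mM) with ovalbumin, ATP-MgCl2, DTT / Times: preincubation 30 min, reaction 25 min, room temperature / Technique: AMC fluorescence from Ub-AMC cleavage, excitation 355 nm, emission 460 nm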
FGF22 binding: FGF22 (human) thermal shift binding; Q9HCT0; recombinant FGF22 thermal shift, SYPRO orange fluorescence; percent of sucrose octasulfate shift, DMSO zero; activity (Tm shift, normalised), % at 9.99 µM; 340,000 tested, 1.5% active;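 active = mean Tm shift, scaled 0 neutral to 100 positive control, at about 1.3% or above, every replicate too, limit read from the data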
Target sequence (Q9HCT0 whole entry, looked up): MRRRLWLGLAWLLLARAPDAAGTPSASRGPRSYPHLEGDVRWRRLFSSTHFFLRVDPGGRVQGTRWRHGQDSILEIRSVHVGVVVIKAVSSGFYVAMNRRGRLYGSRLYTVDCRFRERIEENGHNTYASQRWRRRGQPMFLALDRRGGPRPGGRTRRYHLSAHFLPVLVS
Large screens that a line does not name were inactive. Compounds with a hit are over-represented: about 2.6% of the library has one in this group of screens.

C[C@H]1CN([C@@H](C)CO)C(=O)CCCn2cc(nn2)CO[C@H]1CN(C)Cc1ccccc1	SIRT5 block 25.3 (no result: NSD2 HMT inh, UCH37 inh)
CCn1c(CSCc2ccccc2)n[nH]c1=S	SIRT5 block 37
O=C(CN1CCOCC1)N1[C@@H]2CNc3ccccc3[C@@H]2[C@@H]1CO	none (no result: NSD2 HMT inh, UCH37 inh)
CC(C)(C)N1CC(C(=O)O)CC1=O (stereo not drawn)	FGF22 binding 43
O=C(Nc1ccc(-c2nnc3n2CCCCC3)cc1)c1cc2ccccc2o1	FGF22 binding 44
CCC(O)c1cnc(OCc2ccccc2)nc1OCc1ccccc1 (stereo not drawn)	FGF22 binding 30 (no result: SIRT5 block, UCH37 inh)
CN(C)S(=O)(=O)c1ccc(C(=O)NCc2ccco2)cc1	FGF22 binding 44
O=C(c1ccncc1)N1CC[C@@H]2[C@@H](CO)Nc3ccc(-c4ccc(F)cc4)cc3[C@@H]21	none (no result: NSD2 HMT inh, Casp6 inh, UCH37 inh)
CCC/C=C/c1ccc(CN2C(CC(C)C)C(=O)N(Cc3cn(CCC4OCCCO4)nn3)CCS2(=O)=O)cc1 (stereo not drawn)	none (no result: NSD2 HMT inh, UCH37 inh)
C[C@H](CO)N1C[C@H](C)[C@@H](CN(C)CC2CC2)Oc2ccc(NC(=O)Cc3ccccc3)cc2CC1=O	none (no result: NSD2 HMT inh, UCH37 inh)
COc1ccc2[nH]c(=O)c(C(c3nnnn3CC3CCCO3)N3CCCCC3)cc2c1 (stereo not drawn)	FGF22 binding 43.0
CCOc1ccc(C=NNC(=O)C2CCCC2)c(OCC)c1	none (no result: NSD2 HMT inh, Casp6 inh, SIRT5 block, FGF22 binding)
CS(=O)(=O)N1CCN(c2ccc(NC(=S)NC(=O)c3ccc4c(c3)OCO4)cc2)CC1	FGF22 binding 44
O=C(NN=Cc1cccc(O)c1)c1ccc(-n2cnnn2)cc1	none (no result: NSD2 HMT inh, Casp6 inh, SIRT5 block, FGF22 binding)
COc1ccc(/C=N/NC(=O)c2ccc(COc3cccc4cccnc34)cc2)cc1O	none (no result: UCH37 inh)
O=C(O)c1ccc(NN=Cc2ccnc3ccccc23)cc1	none (no result: NSD2 HMT inh, Casp6 inh, SIRT5 block, FGF22 binding)
O=C(Nc1ccccc1F)N1C[C@H]2[C@@H](c3ccccc31)[C@@H](CO)N2C(=O)C1CC1	none (no result: NSD2 HMT inh, UCH37 inh)
C=CCOc1ccc(C2/C(=C(\O)c3ccc(F)cc3)C(=O)C(=O)N2CCCN(C)C)cc1 (stereo not drawn)	none (no result: Casp6 inh, SIRT5 block, FGF22 binding)
CCO[C@@H]1OC(C(=O)N2CCN(Cc3ccc4c(c3)OCO4)CC2)=C[C@H](C)[C@H]1CCCO	none (no result: NSD2 HMT inh)
COc1ccc2cc(C(c3nnnn3CC3CCCO3)N3CCOCC3)c(=O)[nH]c2c1 (stereo not drawn)	none (no result: Casp6 inh, SIRT5 block, FGF22 binding)
COc1ccc(S(=O)(=O)N(C)C[C@H]2Oc3c(NC(=O)Nc4cccc5ccccc45)cccc3C(=O)N([C@H](C)CO)C[C@H]2C)cc1	none (no result: NSD2 HMT inh, UCH37 inh)
CC(C)CC#Cc1ccc2c(c1)O[C@@H](CN(C)C(=O)C1CCCCC1)[C@H](C)CN([C@@H](C)CO)S2(=O)=O	SIRT5 block 16.8 (no result: NSD2 HMT inh, UCH37 inh)
CO[C@@H]1CN(C)C(=O)c2ccc(NS(=O)(=O)CC(F)(F)F)cc2OC[C@H](C)N(C(=O)c2ccc3c(c2)OCO3)C[C@H]1C	none (no result: NSD2 HMT inh, UCH37 inh, FGF22 binding)
O=C(NNC(=O)c1cccc(S(=O)(=O)Nc2ccccc2F)c1)c1ccncc1	SIRT5 block 17.5 (no result: UCH37 inh)
CC(C)CC#Cc1ccc2c(c1)O[C@@H](CN(C)Cc1ccccc1F)[C@@H](C)CN([C@@H](C)CO)S2(=O)=O	SIRT5 block 16 (no result: NSD2 HMT inh, UCH37 inh)
COc1cccc(/C=C2/NC(=O)NC2=O)c1OCC(=O)Nc1ccccc1	FGF22 binding 43.4
CS(=O)(=O)Nc1ccc2c(c1)[C@@H]1C[C@@H](CC(=O)NCc3ccccc3)O[C@H](CO)[C@@H]1O2	none (no result: NSD2 HMT inh, UCH37 inh)
CN(NC(=O)c1ccco1)c1nc2ccccc2nc1C(F)(F)F	FGF22 binding 43
CCOC(=O)C(C)On1c(-c2ccccc2)nc2ccc([N+](=O)[O-])cc21 (stereo not drawn)	none (no result: Casp6 inh, SIRT5 block, FGF22 binding)
CCC(=O)Nc1cc(C(=O)O)ccc1Sc1ccc(C)cc1	none
CC1CN(C(=O)Nc2ccc(Br)cc2Cl)CC(C)O1 (stereo not drawn)	SIRT5 block 67
CCOC(=O)c1c(C)[nH]c(C)c1C(=O)COC(=O)c1ccc(OC)cc1	none
CCc1nnc(NC(=O)c2ccc3nc(CC)c(CC)nc3c2)s1	FGF22 binding 43
COc1ccc(CNC(=O)C[C@H]2CC[C@@H](NC(=O)c3ccc4c(c3)OCO4)[C@H](CO)O2)cc1	none (no result: NSD2 HMT inh, UCH37 inh)
Cc1cc(C)c2c(N)c(C(=O)NN=Cc3cccnc3)sc2n1	none (no result: NSD2 HMT inh, Casp6 inh, SIRT5 block, FGF22 binding)
CCN(CC)CCN(CC(=O)N(C1CCCCC1)C1CCCCC1)C(=O)c1cccnc1	FGF22 binding 44
Cc1ccc(N/C=C2\CCCCC2=O)nc1	FGF22 binding 43.2
Cc1cc(S(=O)(=O)N2CCCC(C(=O)Nc3ccc(C(=O)O)cc3)C2)ccc1Cl (stereo not drawn)	FGF22 binding 43
C[C@@H]1CN([C@H](C)CO)C(=O)c2cc(NC(=O)CCCN(C)C)ccc2O[C@@H]1CN(C)S(=O)(=O)c1cn(C)cn1	none (no result: NSD2 HMT inh, UCH37 inh)
CC(C)CC#Cc1ccc2c(c1)O[C@@H](CN(C)CC1CCOCC1)[C@H](C)CN([C@H](C)CO)S2(=O)=O	SIRT5 block 16.7 (no result: NSD2 HMT inh, UCH37 inh)
C[C@@H]1CN([C@@H](C)CO)C(=O)c2cc(NC(=O)CCC(F)(F)F)ccc2O[C@@H]1CN(C)C(=O)NC1CCCCC1	none (no result: NSD2 HMT inh, Casp6 inh, SIRT5 block, UCH37 inh)
CC(C)NC(=O)N1CC2(C1)[C@H](c1ccccc1)[C@@H](CO)N2C(=O)C1CCCCC1	none (no result: NSD2 HMT inh, UCH37 inh, FGF22 binding)
O=C(COC(=O)c1ccc(O)cc1)NCC1CCCO1 (stereo not drawn)	FGF22 binding 43
CC(=NO)c1cccc(Br)c1	none (no result: NSD2 HMT inh, Casp6 inh, SIRT5 block, FGF22 binding)
CC(C)N=C(NC#N)SCc1ccc(F)cc1	none (no result: Casp6 inh, SIRT5 block, FGF22 binding)
NS(=O)(=O)c1ccc(CCNC(=O)c2ccc(C#CC3(O)CCCCC3)cc2)cc1	SIRT5 block 112 (no result: UCH37 inh)
O=C1Nc2ccccc2N(C(=O)c2ccc3ccccc3c2)C1c1nc2ccccc2[nH]1 (stereo not drawn)	SIRT5 block 16 (no result: NSD2 HMT inh, UCH37 inh)
Cc1ccc(-c2nc(NC(=O)CSc3cc(C)c4ccccc4n3)ns2)cc1	none (no result: NSD2 HMT inh)
CCC(=O)N1[C@H](CO)[C@H](c2ccc(-c3cccnc3)cc2)[C@H]1CN(CC)C(C)=O	none (no result: NSD2 HMT inh, UCH37 inh)
COc1ccccc1C=NNC(=O)c1cccc2ccccc12	none (no result: NSD2 HMT inh, Casp6 inh, SIRT5 block, FGF22 binding)
C/C=C/C(=O)OCC(=O)Nc1ccc(OC)c(OC)c1	FGF22 binding 43
CSc1ccc(/C=C(\C(=O)O)c2ccc(S(=O)(=O)N3CCCCC3)s2)cc1	Casp6 inh 44
C[C@@H]1CN([C@H](C)CO)S(=O)(=O)c2ccc(/C=C/c3ccccc3)cc2O[C@H]1CN(C)C(=O)NC1CCCCC1	SIRT5 block 24.6 (no result: NSD2 HMT inh, UCH37 inh)
